In assay [1] the test system is Mycobacterium tuberculosis. Kind of assay: Antimycobacterial activity against Mycobacterium tuberculosis H37Rv ATCC 27294 after 28 days by colony forming unit determination. The format is functional. The conditions noted are these: H37Rv ATCC 27294, 672 h. The method in brief:
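Compounds added to Sula liquid medium as DMSO solutions (DMSO at most 2%), incubated at 37 °C for 28 days. MIC is the lowest concentration giving visible growth inhibition. Activity was confirmed by CFU counts after subculture onto drug-free Löwenstein-Jensen solid medium.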

The subject of assay [2] is Mycobacterium kansasii. Kind of assay: Antimycobacterial activity against Mycobacterium kansasii CNTC My 235/80 after 7 days. The class given is functional. The settings on record: CNTC My 235/80, 168 h.
For assay [3], the system named is Mycobacterium kansasii. Nature of the assay: Antimycobacterial activity against Mycobacterium kansasii CNTC My 235/80 after 21 days. The class given is functional. The conditions noted are these: CNTC My 235/80, 504 h.
For assay [4], the system named is Mycobacterium avium. Nature of the assay: Antimycobacterial activity against Mycobacterium avium CNTC 330/88 after 21 days. The format is functional. The settings on record: CNTC 330/88, 504 h.
Assay [5] concerns Mycobacterium kansasii. Nature of the assay: Antimycobacterial activity against Mycobacterium kansasii CNTC My 235/80 after 14 days. The format is functional. The conditions noted are these: CNTC My 235/80, 336 h.
Assay [6] relates to Mycobacterium kansasii. Nature of the assay: Antimycobacterial activity against Mycobacterium kansasii CNTC 6509/96 after 14 days. The class given is functional. The conditions noted are these: CNTC 6509/96, 336 h.
Assay [7] has as its system Mycobacterium kansasii. Kind of assay: Antimycobacterial activity against Mycobacterium kansasii CNTC 6509/96 after 21 days. The class given is functional. The conditions noted are these: CNTC 6509/96, 504 h.
The test system of assay [8] is Mycobacterium kansasii. Nature of the assay: Antimycobacterial activity against Mycobacterium kansasii CNTC 6509/96 after 7 days. The format is functional. The conditions noted are these: CNTC 6509/96, 168 h.
For assay [9], the system named is Mycobacterium avium. Nature of the assay: Antimycobacterial activity against Mycobacterium avium CNTC 330/88 after 14 days. The format is functional. The conditions noted are these: CNTC 330/88, 336 h.
A short description of assay [10]: Selectivity index, ratio of IC50 for human HepG2 cells to MIC for Mycobacterium tuberculosis H37Rv ATCC 27294. The class given is functional.
Assay [11] relates to HepG2. Kind of assay: Cytotoxicity against human HepG2 cells measured after overnight incubation by MTT assay. The format is cell-based. The method in brief:
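HepG2 cells in phenol-red-free RPMI-1640 with 10% FCS, 2 mM L-glutamine and gentamycin, seeded at 5 × 10³ per well. After 24 h at 37 °C, cells were exposed overnight to compound in serum-free medium. MTT (2 mg/mL) for 4 h, formazan dissolved in DMSO, read as OD540 minus OD620. % cytotoxicity versus untreated controls; IC50 taken from dose-response curves. Two independent experiments, 4–8 parallel measurements.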
For orientation: Tetrazolium assays rely on reduction of a dye to a coloured formazan, in cell work by metabolically active cells.

Assay [12] concerns PBMC. Kind of assay: Cytotoxicity against human PBMC measured after overnight incubation by MTT assay. The class given is cell-based. The method in brief:
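Freshly prepared human PBMC in phenol-red-free RPMI-1640 with 10% FCS, 2 mM L-glutamine and gentamycin, 2.0 × 10⁵ cells per well. After 24 h at 37 °C, overnight compound exposure in serum-free medium. MTT for 4 h, formazan in DMSO, OD540 minus OD620. % cytotoxicity versus controls; IC50 from dose-response curves. Two independent experiments.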

In brackets after ≈: the same amount, converted by molar mass.

The term MIC denotes the lowest concentration found to suppress growth. The low end stands for inhibition by little substance, the high end for a need for much substance. One may read the IC50 as the concentration that gives 50% inhibition. Read a low IC50 as greater potency in that assay.

As to `O=C(N/N=C/Nc1ccc(C(=O)O)c(O)c1)c1ccc(C(F)(F)F)cc1`, the minimum inhibitory concentration (MIC) in [1] amounted to 4 µg/mL (≈ 10.9 µM); in assay [2] it was 62.5 µM (≈ 23 µg/mL); in assay [3], 250 µM (≈ 91.8 µg/mL); in assay [4], 125 µM (≈ 45.9 µg/mL); in [5], 125 µM (≈ 45.9 µg/mL); in [6], 62.5 µM (≈ 23 µg/mL). The MIC in [7] amounted to 125 µM (≈ 45.9 µg/mL); in assay [8] it was 62.5 µM (≈ 23 µg/mL); in assay [9], 32 µM (≈ 11.8 µg/mL).

On to `O=C(N/N=C/Nc1ccc(C(=O)O)c(O)c1)c1cccc(C(F)(F)F)c1`, for which the MIC turned out to be 4 µg/mL (≈ 10.9 µM) in assay [1]; 32 µM (≈ 11.8 µg/mL) in assay [2]; 125 µM (≈ 45.9 µg/mL) in assay [3]; 500 µM (≈ 184 µg/mL) in [4]; 125 µM (≈ 45.9 µg/mL) in assay [5]; 62.5 µM (≈ 23 µg/mL) in assay [6]. For the same molecule, the minimal inhibitory concentration (MIC) was determined as 62.5 µM (≈ 23 µg/mL) in assay [7], 62.5 µM (≈ 23 µg/mL) in assay [8] and 250 µM (≈ 91.8 µg/mL) in [9].

For `O=C(N/N=C/Nc1ccc(C(=O)O)c(O)c1)c1ccc(F)cc1`, the MIC in assay [1] was determined as 4 µg/mL (≈ 12.6 µM); in [2], 32 µM (≈ 10.2 µg/mL); in [3], 62.5 µM (≈ 19.8 µg/mL); in assay [4], 125 µM (≈ 39.7 µg/mL); in assay [5] it was 62.5 µM (≈ 19.8 µg/mL); in assay [6] it was 32 µM (≈ 10.2 µg/mL). The MIC in assay [7], in [8] and in assay [9] was 32 µM (≈ 10.2 µg/mL) in each case.

On to `O=C(N/N=C/Nc1ccc(C(=O)O)c(O)c1)c1cccc(F)c1`, for which the minimum inhibitory concentration (MIC) in assay [1] is 2 µg/mL (≈ 6.3 µM); in assay [2], 32 µM (≈ 10.2 µg/mL); in assay [3], 62.5 µM (≈ 19.8 µg/mL); in assay [4], 62.5 µM (≈ 19.8 µg/mL); in assay [5], 62.5 µM (≈ 19.8 µg/mL); in assay [6] it was 32 µM (≈ 10.2 µg/mL). Further, the minimum inhibitory concentration (MIC) in assay [7], in assay [8] and in assay [9] was 32 µM (≈ 10.2 µg/mL) throughout. In [10], the “Selectivity Index” value is 148.25. Also, the IC50 in assay [11] and in assay [12] was 934 µM each time.

Take `O=C(O)c1ccc(N/C=N/NC(=O)c2ccccc2F)cc1O`: the minimum inhibitory concentration (MIC) in assay [1] was 2 µg/mL (≈ 6.3 µM); in assay [2] it was 32 µM (≈ 10.2 µg/mL); in assay [3] it was 62.5 µM (≈ 19.8 µg/mL); in [4], 62.5 µM (≈ 19.8 µg/mL); in assay [5], 32 µM (≈ 10.2 µg/mL); in assay [6] it was 62.5 µM (≈ 19.8 µg/mL). Further, the minimal inhibitory concentration (MIC) in assay [7] was 62.5 µM (≈ 19.8 µg/mL); in [8] it was 32 µM (≈ 10.2 µg/mL); in assay [9], 32 µM (≈ 10.2 µg/mL). The “Selectivity Index” value in assay [10] is 192.06. Besides, the IC50 in assay [11] and in assay [12] was 1210 µM in each case.

As to `O=C(N/N=C/N1CCN(c2cc3c(cc2F)c(=O)c(C(=O)O)cn3C2CC2)CC1)c1ccc(C(F)(F)F)cc1`, the MIC in assay [1] was 1 µg/mL (≈ 1.83 µM); in assay [2] it was 2 µM (≈ 1.09 µg/mL); in [3] it was 4 µM (≈ 2.18 µg/mL); in assay [4], 62.5 µM (≈ 34.1 µg/mL); in assay [5], 2 µM (≈ 1.09 µg/mL); in [6], 1 µM (≈ 0.545 µg/mL). The figures for the MIC in [7], in [8] and in [9] were 2 µM (≈ 1.09 µg/mL), 1 µM (≈ 0.545 µg/mL) and 32 µM (≈ 17.5 µg/mL), respectively. For the same molecule, in [10], the “Selectivity Index” value amounted to 189.21. The IC50 in assay [11] and in assay [12] was 347 µM in each case.

As to `O=C(N/N=C/N1CCN(c2cc3c(cc2F)c(=O)c(C(=O)O)cn3C2CC2)CC1)c1cccc(C(F)(F)F)c1`, the minimum inhibitory concentration (MIC) was found to be 2 µg/mL (≈ 3.67 µM) in [1]; 2 µM (≈ 1.09 µg/mL) in assay [2]; 4 µM (≈ 2.18 µg/mL) in assay [3]; 250 µM (≈ 136 µg/mL) in assay [4]; 2 µM (≈ 1.09 µg/mL) in [5]; 1 µM (≈ 0.545 µg/mL) in [6]. Moreover, the minimum inhibitory concentration (MIC) in assay [7] is 2 µM (≈ 1.09 µg/mL); in assay [8], 1 µM (≈ 0.545 µg/mL); in assay [9] it was 250 µM (≈ 136 µg/mL). Further, in assay [10], the “Selectivity Index” value worked out at 87.79. Moreover, the half-maximal inhibitory concentration (IC50) in assay [11] and in assay [12] was over 322 µM throughout.

With `O=C(N/N=C/N1CCN(c2cc3c(cc2F)c(=O)c(C(=O)O)cn3C2CC2)CC1)c1cccc(F)c1`, the MIC turned out to be 1 µg/mL (≈ 2.02 µM) in assay [1]; 4 µM (≈ 1.98 µg/mL) in [2]; 8 µM (≈ 3.96 µg/mL) in assay [3]; 250 µM (≈ 124 µg/mL) in [4]; 4 µM (≈ 1.98 µg/mL) in [5]; 4 µM (≈ 1.98 µg/mL) in assay [6]. Further, the minimal inhibitory concentration (MIC) was determined as 4 µM (≈ 1.98 µg/mL) in assay [7], 4 µM (≈ 1.98 µg/mL) in [8] and 125 µM (≈ 61.9 µg/mL) in assay [9]. Further, the “Selectivity Index” value in assay [10] was determined as 402.38. Moreover, the half-maximal inhibitory concentration (IC50) in [11] was over 812 µM; in [12], over 305 µM.

Source of the values: ChEMBL document CHEMBL1828506, “New fluorine-containing hydrazones active against MDR-tuberculosis” (Eur J Med Chem, 2011).
